# Not all results are given here.
# Apaf1 activ: activators of human Apaf-1 apoptosome, primary screen, biochemical, DEVD-Rh110 fluorescence, uHTS. AID 489031, 2010. 0.31% of 330,000 active. activity change, negative = activation, % at 20 µM. Apaf-1 apoptosome caspase-3 activation; stronger effect = lower value;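 active means activity change at or below -40% at 20 µM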
# Target sequence (O14727 whole entry, looked up): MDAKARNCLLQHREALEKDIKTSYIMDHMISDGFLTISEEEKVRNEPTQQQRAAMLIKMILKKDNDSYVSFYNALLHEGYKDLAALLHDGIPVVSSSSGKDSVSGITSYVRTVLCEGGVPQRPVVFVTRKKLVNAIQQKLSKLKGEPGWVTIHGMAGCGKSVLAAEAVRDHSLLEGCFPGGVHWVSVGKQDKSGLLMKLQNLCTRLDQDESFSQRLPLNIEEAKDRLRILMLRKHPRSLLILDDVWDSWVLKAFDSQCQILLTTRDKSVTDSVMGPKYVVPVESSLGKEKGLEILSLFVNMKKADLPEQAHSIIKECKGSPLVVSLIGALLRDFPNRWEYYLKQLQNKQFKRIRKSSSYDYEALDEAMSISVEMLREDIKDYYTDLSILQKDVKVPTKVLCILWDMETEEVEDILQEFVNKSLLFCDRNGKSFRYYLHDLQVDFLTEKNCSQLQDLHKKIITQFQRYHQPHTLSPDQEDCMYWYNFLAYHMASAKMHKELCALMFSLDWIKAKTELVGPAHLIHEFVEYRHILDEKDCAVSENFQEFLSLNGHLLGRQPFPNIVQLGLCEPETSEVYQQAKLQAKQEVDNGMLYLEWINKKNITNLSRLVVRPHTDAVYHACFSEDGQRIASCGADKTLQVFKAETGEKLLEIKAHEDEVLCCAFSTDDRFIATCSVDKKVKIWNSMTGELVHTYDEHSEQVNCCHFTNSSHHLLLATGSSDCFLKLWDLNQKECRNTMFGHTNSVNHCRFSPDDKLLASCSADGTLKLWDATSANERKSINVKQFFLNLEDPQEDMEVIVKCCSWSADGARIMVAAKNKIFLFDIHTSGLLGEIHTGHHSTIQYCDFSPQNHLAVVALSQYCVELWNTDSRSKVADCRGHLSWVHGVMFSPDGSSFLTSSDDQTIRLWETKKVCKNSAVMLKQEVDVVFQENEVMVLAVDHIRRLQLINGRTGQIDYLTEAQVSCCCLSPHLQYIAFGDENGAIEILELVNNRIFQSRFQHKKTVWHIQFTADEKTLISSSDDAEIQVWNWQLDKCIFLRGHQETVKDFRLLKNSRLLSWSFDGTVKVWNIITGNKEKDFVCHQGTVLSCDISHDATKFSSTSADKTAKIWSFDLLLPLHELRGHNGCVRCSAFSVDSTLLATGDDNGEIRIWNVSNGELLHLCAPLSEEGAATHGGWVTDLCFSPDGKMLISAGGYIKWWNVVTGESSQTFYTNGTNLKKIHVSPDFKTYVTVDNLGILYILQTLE
#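 system = biochemical Apaf-1 apoptosome reconstitution | buffer or medium = 20 mM HEPES pH 7.5 with CHAPS, BSA | also added = dATP and cytochrome c as apoptosome triggers, (Z-DEVD)2-Rh110 substrate | incubation = 30 min compound preincubation and 50 min reaction, both room temperature | measured by = fluorescence, 540 nm emission, 480 nm excitation | read-out basis = Caspase-3 cleavage activity downstream of Apaf-1 activation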
# Rh110 act interf: Rh110 fluorescence interference by putative Apaf-1 activators, confirmation, artefact control for Apaf-1 activator project, biochemical, 20 µM; shares compounds with Apaf1 activ; quenched caspase reaction, Ex480/Em540; fluorescence interference (activity change), % at 20 µM, hits read low; 980 tested, under 10 active; AID 504616, 2011;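 active means mean activity change at or below -40% when tested at 20 µM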
# Apaf-1 act conf: Apaf-1 activators, single-dose retest, confirmation, biochemical, fluorescence, DEVD-Rh110, 20 µM. shares compounds with Apaf1 activ. reconstituted apoptosome caspase-3 activity; stronger effect = lower value. activity change, negative = activation, % at 20 µM. 5% of 980 active;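 active means mean activity change at or below -40%, meaning activation of 40% or more, at 20 µM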
# * hit, by the source's call; . = not tested or not shown.
SMILES,Apaf1 activ,Rh110 act interf,Apaf-1 act conf
N#Cc1c(/N=C/c2ccco2)sc2c1CCCCC2,-169*,1,22
COC1=C(N)C(=O)c2nc(-c3nc(C(=O)O)c(C)c(-c4ccc(OC)c(OC)c4O)c3N)ccc2C1=O,84,.,.
CSc1ncc(CN2CCc3c([nH]c4ccccc34)C2c2cccc(O)c2)cn1 (stereo not drawn),-158*,-4,14
O=c1cc(N/N=C/c2ccccc2)[nH]c(=O)[nH]1,68,.,.
COc1ccc(/C=C2/C(=O)N(c3ccccc3)N=C2C)cc1OC,96,.,.
Cc1ccccc1N=Cc1cccc(O)c1O,74,.,.
CC(C)(C)C1CCC(CN2C(Nc3ccccc3)=NC[C@@H]2Cc2ccccc2)CC1 (stereo partly drawn),75,.,.
O=C(NCCCCCCNC(=O)OC1CCS(=O)(=O)C1)OC1CCS(=O)(=O)C1 (stereo not drawn),-48*,8,4
COc1ccc(CCN2C(=O)C3C4CC(C5C(C(=O)NN)=NOC45)C3C2=O)cc1OC (stereo not drawn),-312*,12,13
C[C@H]1CN([C@@H](C)CO)C(=O)Cc2cc(NC(=O)CCC(F)(F)F)ccc2O[C@H]1CN(C)Cc1ccc(-c2ccccc2)cc1,41,.,.
CCNc1ccccc1CP(=O)(c1ccccc1)c1ccccc1O (stereo not drawn),87,.,.
O=C1c2ccccc2C(=O)C12OC2c1cccc2ccccc12 (stereo not drawn),94,.,.
COc1ccc(C(=O)/C=C/N(C)C)cc1OC,-107*,3,8
c1ccc(C(c2nnnn2C2CCCCC2)N2CCc3ccccc3C2)nc1 (stereo not drawn),64,.,.
O=C(NCc1ccccn1)c1ccc2c(=O)n3nc(Nc4ccccc4)sc3nc2c1,-43*,-4,-38
CCOc1cc(CNc2ccc(N3CCCC3)cc2)cc(Cl)c1OC,55,.,.
C#CCOCCOCCOCCNc1nc(N2CCN(C(=O)CCCCCCCCCCNC(=O)[C@@H](CCSC)n3cc(CCO)nn3)CC2)nc(N2CCN(C(=O)CCCCCCCCCCNC(=O)[C@H](CCC(=O)O)n3cc(CCCCCN)nn3)CC2)n1,62,.,.
NC1=NC[C@H](CC2CCCCC2)N1CCc1cc(C(F)(F)F)cc(C(F)(F)F)c1,74,.,.
COc1ccc(C(=O)c2c(C(F)(F)F)oc3c2C(=O)c2ccccc2C3=O)cc1OC,85,.,.
Cc1ccc2c(c1)C(O)(C1COC(C)(C)CC1=O)C(=O)N2C (stereo not drawn),-573*,-4,8
NNc1nc2c(Cl)c(Cl)ccc2s1,-59*,0,10
CCSc1ncc(Cl)c(C(=O)Nc2ccc(S(=O)(=O)Nc3ncccn3)cc2)n1,-76*,0,6
CN1CCN(CCCN2c3ccccc3Sc3ccc(C(F)(F)F)cc32)CC1,54,.,.
COc1ccc(C(=O)c2ccc3oc(-c4ccc(OC)cc4)c(C#CCCO)c3c2)cc1,-65*,10,-16
CCN1CCN(c2ccc(S(=O)(=O)N3CCCCC3)cc2NC(=O)/C=C/c2cc(OC)ccc2OC)CC1,46,.,.
SMILES,Apaf1 activ,Rh110 act interf,Apaf-1 act conf
CCN(CC)c1ccc(N=Cc2ccccc2[N+](=O)[O-])cc1,62,.,.
CSc1ccc2c(c1)C(N1CCN(C)CC1)Cc1ccccc1S2 (stereo not drawn),48,.,.
Cc1ccc(Oc2nc(CN3CCOCC3)nc3sc4c(c23)CCC(C)C4)cc1 (stereo not drawn),41,.,.
FC(F)(F)C1=Nc2cccc3cccc(c23)N1,66,.,.
COc1ccc(N2C(=O)CCC(C(=O)O)C2c2ccccc2OC)cc1 (stereo not drawn),-172*,-2,6
CCOC(=O)c1cc2cc3ccccc3cc2[nH]1,58,.,.
C=CC(=O)Nc1ccc(Nc2nc(NC3CCC(N(C)C)CC3)nc3c2ncn3C(C)C)cc1 (stereo not drawn),46,.,.
CN(C)C(=O)c1ccc(NC(=O)c2sccc2-c2ccccc2)cc1,45,.,.
CC(=O)c1ccc2c(c1)C1C=CCC1C(c1ccncc1)N2 (stereo not drawn),60,.,.
C#CCOCCOCCOCCNc1nc(N2CCN(C(=O)CCCCCCCCCCNC(=O)[C@H]([C@@H](C)CC)n3cc(CCCCN=C(N)N)nn3)CC2)nc(N2CCN(C(=O)CCCCCCCCCCNC(=O)[C@H](CCCCN)n3cc(C)nn3)CC2)n1,73,.,.
C=CCN1C(=O)C2(OCCCO2)c2ccccc21,-42*,8,15
CN(CC(=O)NCc1ccccc1)CC(=O)Nc1ccc(Cl)c(C(F)(F)F)c1,53,.,.
COc1ccc(CCN2CCC(Nc3nc4ccccc4n3Cc3ccc(F)cc3)CC2)cc1,56,.,.
CC1=NN(c2ccc(C(=O)O)cc2)C(=O)/C1=C\c1ccc(OC(=O)c2cccs2)cc1,75,.,.
CN(C)CCCNC(=O)C(=O)NCC1OCCN1S(=O)(=O)c1cccs1 (stereo not drawn),64,.,.
C#CCOCCOCCOCCNc1nc(N2CCN(C(=O)CCCCCCCCCCNC(=O)[C@@H](CCC(=O)O)n3cc(CCCCCN)nn3)CC2)nc(N2CCN(C(=O)CCCCCCCCCCNC(=O)[C@H](CO)n3cc(CCCCCN)nn3)CC2)n1,54,.,.
CCOc1ccc(NS(=O)(=O)c2cc(C(=O)NCCCN3CCOCC3)ccc2C)cc1,65,.,.
O=C1N/C(=C\c2ccc(O)cc2)C(=O)c2ccccc21,97,.,.
CCCCCc1cc(=O)oc2c(C(CCN3CCCC(C)C3)c3cc(OC)c(OC)c(OC)c3)c(OC)cc(OC)c12 (stereo not drawn),60,.,.
COc1ccc(OCc2nnc(SCC(=O)NC3CC3)n2C)cc1,-96*,-3,8
CCCc1cc(=O)oc2c3c(c4c(c12)OC(C)(C)C=C4)OC(C)C(C)C3O (stereo not drawn),53,.,.
CCCCOc1cc(C(=O)OCCN(CC)CC)ccc1N,3,.,.
COCCN(Cc1ccccc1)C(=O)c1cccc(S(=O)(=O)N2CCN(c3ccccc3)CC2)c1,43,.,.
CCN1CCc2c(sc(NC(=O)c3ccc4ccccc4c3)c2C(N)=O)C1,40,.,.
Nc1nnc2c(n1)CCCC2,83,.,.
SMILES,Apaf1 activ,Rh110 act interf,Apaf-1 act conf
CC1=NN(c2ccc(Cl)cc2)C(=O)C1C(c1cccc(O)c1)c1c(C)[nH]n(-c2ccc(Cl)cc2)c1=O (stereo not drawn),85,.,.
Cc1ccc(CNC(=O)CN(C)S(=O)(=O)c2cnc[nH]2)cc1,-237*,1,10
COc1ccc(C(=O)Nc2ccc(/C(C)=N/NC(=O)c3ccccc3O)cc2)cc1OC,-176*,0,10
O=C1/C(=C\c2ccc(-c3ccccc3[N+](=O)[O-])o2)C(c2ccccc2)=NN1c1ccccc1,44,.,.
COc1ccc(NC2=C(NCCO)C(=O)c3ccccc3C2=O)cc1,70,.,.
Oc1ccc(C[C@@H]2CNCCN2CCC23CC4CC(CC(C4)C2)C3)cc1,47,.,.
Cc1ccc2c(c1)C(=O)CC(O)(C(F)F)O2 (stereo not drawn),-71*,-1,10
CC1CCCCN1S(=O)(=O)c1ccc(C(=O)N(CCCN(C)C)c2nc3ccc(Br)cc3s2)cc1 (stereo not drawn),67,.,.
O=[N+]([O-])c1cccc(C=Nc2cccc3ccccc23)c1O,93,.,.
CC12COC3(P(=O)(c4ccccc4)c4ccccc4)CC1CCC23CP(=O)(c1ccccc1)c1ccccc1 (stereo not drawn),41,.,.
